Test results: ChEMBL document CHEMBL5321288, “Proteolytically Stable Diaza-Peptide Foldamers Mimic Helical Hot Spots of Protein-Protein Interactions and Act as Natural Chaperones” (J Med Chem, 2023)
Activity calls are given as the source filed them. The rule behind the calls is not given here. Starred links: 1 amine or outer side, 2 acyl side, 3 side chain; linkers in the order of their positions; H or OH if unused. Non-standard residues stand in square brackets, D forms with d. Residues, ends and D or L forms follow the SMILES beside them. *: point of attachment. X3 = C[C@H](O)CN(N[*:1])C(=O)NN(CCCCN)C(=O)[*:2]; X2 = CC(C)CN(NC(=O)N(C)N[*:1])C(=O)[*:2]; X1 = C[C@H](O)CN(N)C(=O)NN(CCCCN)C(=O)*

Columns and labels:
[1] = biological target: Amyloid-beta precursor protein (Homo sapiens) (UniProt P05067); experiment: Inhibition of Amyloid beta (1 to 42) (unknown origin) aggregation assessed as reduction in experimental fluorescence platea at 10 to 1 ratio of compound to amyloid beta (1 to 42) incubated for 48 hrs fluorescence-detected ThT-binding assay; set-up: scale not given: the % may be the effect or the level left
[2] = biological target: Amyloid-beta precursor protein (Homo sapiens) (UniProt P05067); experiment: Inhibition of Amyloid beta (1 to 42) (unknown origin) aggregation assessed as extension of time of the half aggregation at 10 to 1 ratio of compound to amyloid beta (1 to 42) incubated for 48 hrs fluorescence-detected ThT-binding assay; set-up: scale not given: the % may be the effect or the level left
[3] = biological target: T1, Islet amyloid polypeptide (Homo sapiens) (UniProt P10997); experiment: Inhibition of hIAPP aggregation assessed as ThT fluorescence intensity at 10 to 1 ratio of compound to hIAPP by ThT fluorescence spectroscopy
T1 sequence (whole entry): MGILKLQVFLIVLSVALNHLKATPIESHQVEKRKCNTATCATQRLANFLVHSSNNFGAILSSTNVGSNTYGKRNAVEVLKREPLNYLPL

[4] = Cytotoxicity against rat brain endothelial cells assessed as viability at 1 to 100 ug/ml measured after 1 hr by MTT assay; type: toxicity, cell-based; settings: endothelial cell, dose 1-100 µg/ml
[5] = biological target: Amyloid-beta precursor protein (Homo sapiens) (UniProt P05067); experiment: Inhibition of Amyloid beta (1 to 42) (unknown origin) fibril formation assessed as decrease in factor of rate constants of secondary nucleation(k2)/elongation(K+) at 10 to 1 ratio of compound to amyloid beta (1 to 42) incubated for 48 hrs ThT assay
[6] = biological target: Amyloid-beta precursor protein (Homo sapiens) (UniProt P05067); experiment: Inhibition of Amyloid beta (1 to 42) (unknown origin) fibril formation assessed as decrease in parallel beta sheet content at 125 uM measured upto 5 hrs by CD analysis
How it was run: (§1)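 CD at 25 °C, 195–250 nm, 0.1 cm cell, 50 nm/min, 0.1 nm resolution, five scans averaged. Aβ1-42 or Aβ1-28 at 25 μM with inhibitor at 125 μM, spectra taken at time points up to 5 h. Buffer or inhibitor spectrum subtracted, then smoothing. Secondary structure from 200–250 nm by BeStSel deconvolution.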

[7] = Apparent permeability of the compound in apical to basolateral side in rat blood-brain barrier model at 10 uM; type: ADME, tissue-based; settings: not told
How it was run: (§2)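 Rat in vitro BBB model; peptide applied at 5 or 10 μM, co-incubated with Lucifer yellow as integrity standard, solutions in low-binding tubes. Transport measured apical-to-basal and basal-to-apical, in triplicate. Apical and basal samples quantified by LC-MS/MS to give apparent permeability (Papp).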

[8] = Apparent permeability of the compound in apical to basolateral side in rat blood-brain barrier model at 5 uM; type: ADME, tissue-based; settings: not told; how it was run: as §2
[9] = Plasma stability in human plasma assessed as degraded peptide at 1 uM measured after 2 hrs by UPLC-MS/MS analysis; type: ADME, cell-free
How it was run: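 Compound at 1 μM in human plasma at 37 °C, duplicate. Sampled at 0, 15, 30, 45, 60 and 120 min. Analysed by reversed-phase UPLC, C18 at 40 °C, 4 min gradient of 0.1% formic acid in water/acetonitrile.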

[10] = species: Homo sapiens; experiment: Inhibition of Amyloid beta (1 to 28) (unknown origin) fibril formation assessed as ratio of alpha-helical to beta strand at 125 uM measured upto 5 hrs by CD spectra analysis (reference value: 0.39); how it was run: as §1
[11] = biological target: Amyloid-beta precursor protein (Homo sapiens) (UniProt P05067); experiment: Inhibition of Amyloid beta (1 to 42) (unknown origin) fibril formation assessed as decrease in factor of rate constants of secondary nucleation(k2)/elongation(K+) at 1 to 1 ratio of compound to amyloid beta (1 to 42) incubated for 48 hrs ThT assay

Amyloid-beta precursor protein (Homo sapiens), sequence (P05067 whole entry): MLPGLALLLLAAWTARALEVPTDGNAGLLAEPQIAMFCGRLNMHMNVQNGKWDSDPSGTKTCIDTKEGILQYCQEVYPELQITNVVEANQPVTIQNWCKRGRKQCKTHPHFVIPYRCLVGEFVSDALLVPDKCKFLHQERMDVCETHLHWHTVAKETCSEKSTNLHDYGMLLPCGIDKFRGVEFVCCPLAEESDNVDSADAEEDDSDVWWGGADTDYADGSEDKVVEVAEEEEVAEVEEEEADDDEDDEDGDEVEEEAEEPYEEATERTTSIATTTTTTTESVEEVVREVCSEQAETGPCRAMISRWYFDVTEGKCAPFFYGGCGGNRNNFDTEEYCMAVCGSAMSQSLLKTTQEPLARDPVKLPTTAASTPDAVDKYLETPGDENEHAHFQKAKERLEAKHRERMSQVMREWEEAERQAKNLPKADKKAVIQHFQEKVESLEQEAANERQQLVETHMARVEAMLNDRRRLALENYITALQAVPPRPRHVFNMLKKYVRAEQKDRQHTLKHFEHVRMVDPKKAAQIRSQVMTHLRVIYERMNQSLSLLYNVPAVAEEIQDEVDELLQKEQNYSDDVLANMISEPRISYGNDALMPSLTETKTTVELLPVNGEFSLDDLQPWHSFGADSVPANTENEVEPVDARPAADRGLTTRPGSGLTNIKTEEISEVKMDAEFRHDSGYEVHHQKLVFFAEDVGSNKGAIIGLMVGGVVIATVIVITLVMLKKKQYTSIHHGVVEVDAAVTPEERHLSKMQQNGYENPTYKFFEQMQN

Activity [1]	Activity [2]	inhibition [3]	Compound	further results
41%	42%	–	CC(=O)NN(C[C@H](C)O)C(=O)NN(CCCCN)C(=O)N[C@@H](CO)C(=O)NN(Cc1ccc(O)cc1)C(=O)NN(CCc1c[nH]c2ccccc12)C(=O)N[C@@H](CCCCN)C(=O)NN(C)C(=O)NN(CC(C)C)C(=O)NCC(N)=O	–
62%	72%	–	CC(=O)NN(C[C@H](C)O)C(=O)NN(CCCCN)C(=O)N[C@@H](CO)C(=O)NN(Cc1ccc(O)cc1)C(=O)NN(CCc1c[nH]c2ccccc12)C(=O)N[C@@H](CCCCN)C(=O)N[C@@H](C)C(=O)N[C@@H](CC(C)C)C(=O)NCC(N)=O	–
55%	34%	–	CC(=O)N[C@H](C(=O)N[C@@H](CCCCN)C(=O)N[C@@H](CO)C(=O)NN(Cc1ccc(O)cc1)C(=O)NN(CCc1c[nH]c2ccccc12)C(=O)N[C@@H](CCCCN)C(=O)NN(C)C(=O)NN(CC(C)C)C(=O)NCC(N)=O)[C@@H](C)O	–
56%	102%	–	CC(=O)N[C@H](C(=O)N[C@@H](CCCCN)C(=O)N[C@@H](CO)C(=O)NN(Cc1ccc(O)cc1)C(=O)NN(CCc1c[nH]c2ccccc12)C(=O)N[C@@H](CCCCN)C(=O)N[C@@H](C)C(=O)N[C@@H](CC(C)C)C(=O)NCC(N)=O)[C@@H](C)O	–
30%	59%	–	CC(=O)N[C@H](C(=O)N[C@@H](CCCCN)C(=O)N[C@@H](CO)C(=O)N[C@@H](Cc1ccc(O)cc1)C(=O)N[C@@H](Cc1c[nH]c2ccccc12)C(=O)N[C@@H](CCCCN)C(=O)NN(C)C(=O)NN(CC(C)C)C(=O)NCC(N)=O)[C@@H](C)O (Ac-TKSYWK[X2]G-NH2)	–
36%	107%	–	CC(=O)NN(C[C@H](C)O)C(=O)NN(CCCCN)C(=O)N[C@@H](CO)C(=O)N[C@@H](Cc1ccc(O)cc1)C(=O)N[C@@H](Cc1c[nH]c2ccccc12)C(=O)N[C@@H](CCCCN)C(=O)N[C@@H](C)C(=O)N[C@@H](CC(C)C)C(=O)NCC(N)=O (Ac-[X3]SYWKALG-NH2)	–
41%	30%	inactive	CC(=O)NN(C[C@H](C)O)C(=O)NN(CCCCN)C(=O)N[C@@H](CO)C(=O)N[C@@H](Cc1ccc(O)cc1)C(=O)N[C@@H](Cc1c[nH]c2ccccc12)C(=O)N[C@@H](CCCCN)C(=O)NN(C)C(=O)NN(CC(C)C)C(=O)NCC(N)=O (Ac-[X3]SYWK[X2]G-NH2)	–
60%	36%	–	CC(C)CN(NC(=O)N(C)NC(=O)[C@H](CCCCN)NC(=O)[C@H](Cc1c[nH]c2ccccc12)NC(=O)[C@H](Cc1ccc(O)cc1)NC(=O)[C@H](CO)NC(=O)[C@H](CCCCN)NC(=O)[C@@H](N)[C@@H](C)O)C(=O)NCC(N)=O (H-TKSYWK[X2]G-NH2)	–
54%	193%	inactive	CC(C)C[C@H](NC(=O)[C@H](C)NC(=O)[C@H](CCCCN)NC(=O)[C@H](Cc1c[nH]c2ccccc12)NC(=O)[C@H](Cc1ccc(O)cc1)NC(=O)[C@H](CO)NC(=O)N(CCCCN)NC(=O)N(N)C[C@H](C)O)C(=O)NCC(N)=O (X1-SYWKALG-NH2)	–
57%	254%	inactive	CC(C)CN(NC(=O)N(C)NC(=O)[C@H](CCCCN)NC(=O)[C@H](Cc1c[nH]c2ccccc12)NC(=O)[C@H](Cc1ccc(O)cc1)NC(=O)[C@H](CO)NC(=O)N(CCCCN)NC(=O)N(N)C[C@H](C)O)C(=O)NCC(N)=O (X1-SYWK[X2]G-NH2)	Activity [4]: Non-Toxic; Ratio [5]: 1e+09; inhibition [6]: Active; Papp A→B at 10 µM [7]: 0.677 ×10⁻⁶ cm/s; Papp A→B at 5 µM [8]: 0.839 ×10⁻⁶ cm/s; metabolised at 2 h, 1 µM [9]: 6%; Ratio [10]: 2.16; Ratio [11]: 10
59%	209%	inactive	H-TKSYWKALG-NH2	Ratio [5]: 100; inhibition [6]: Active; metabolised at 2 h, 1 µM [9]: 99%; Ratio [10]: 0.66; inhibition [11]: inactive
